Measured values taken from article PMC3240686 (Journal of medicinal chemistry, 2011).

Tests used:
[1] = system: carrageenan-induced thermal hyperalgesia; experiment: Carrageenan-induced thermal hyperalgesia; format: in vivo; conditions: rats; for activity at inhibiting hyperalgesia: carrageenan model; for antihyperalgesic effect and its duration: oral 100 mg/kg, n=2, time post-carrageenan; for block of development of carrageenan-induced hyperalgesia, i.p.: i.p. injection 10 mg/kg; for block of development of carrageenan-induced hyperalgesia, i.p. / block of carrageenan-induced hyperalgesia, oral: 30 min before carrageenan, n=3
In short: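 Under light CO2 (80%)/O2 (20%) anaesthesia, rats received subplantar 1% carrageenan in saline (vehicle: saline) into the right hindpaw. For prophylactic dosing, drug or vehicle was given by gavage or i.p. 30 min before carrageenan. Heat hyperalgesia was measured by the Hargreaves plantar test, with an infrared stimulus from below and a 20 s cut-off. The read-out was change in paw-withdrawal latency (s).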

[2] = Cyclic voltammetry in CH2Cl2; format: physicochemical
[3] = Relative lipophilicity by reversed phase HPLC retention factors; format: physicochemical; conditions: relative to parent compound 7, isocratic conditions
[4] = system: mechano-allodynia after CCI of the sciatic nerve; experiment: Chronic constriction injury; format: in vivo; conditions: mice
[5] = Observed acute toxicity in the carrageenan hyperalgesia studies; format: in vivo, rats
[6] = octanol-water, slow stir method
[7] = dose 300 mg/kg, 2 h time point, n=6

Question: Which “% inhibition of hyperalgesia” value [1, 7] does the source give for CC(C)Cc1ccc(C(C)C(=O)O)cc1 (centres unmarked) [ibuprofen, reference compound] here?
Answer: Its value is 99±5%.

Question: What does the source list for “Mn(III)-5,15-di-phenyl-TCHP Chloride [Compound 10]”?
Answer: reversible (presumably porphyrin-based) oxidation potential ([2]; cyclic voltammetry in CH2Cl2): 0.89 V. vs. ferrocene; Mn(II/III) couple ([2]; cyclic voltammetry in CH2Cl2, chemically reversible): −0.79 V vs. ferrocene; activity at inhibiting hyperalgesia [1]: active at inhibiting hyperalgesia

Question: Which “antihyperalgesic effect and its duration” value [1] does the source give for “Mn(III)-5,15-bis(4-propionyloxymethyl)phenyl-TCHP [Compound 16b]” here?
Answer: The value was “strong antihyperalgesic effect out to 3 hours with a decline in this effect occurring in the 4–5 hour time period”.

Question: What about the “relative lipophilicity by RPHPLC retention factor” value (“relative lipophilicity” below) [3] of the same compound?
Answer: The value was “progressively more lipophilic”.

Question: Which “antihyperalgesic effect and its duration” value [1] does the source give for “Mn(III)-5,15-bis(4-acetoxymethyl)phenyl-TCHP [Compound 16a]” here?
Answer: Its value is “strong antihyperalgesic effect out to 2 hours post-carrageenan but the effect was lost at 3 hours”.

Question: And the “relative lipophilicity” value [3]?
Answer: Its value is “progressively more lipophilic”.

Question: For Mn(III)-TCHP Chloride [Compound 7], which “reversal of established hyperalgesia: pain at 1 h after dosing” value ([1]; 100 mg/kg oral gavage at 3 h post carrageenan, 4 hour time point) is on record?
Answer: The value was “pain was substantially reduced”.

Question: What about the “block of development of carrageenan-induced hyperalgesia, i.p.” value [1] of the same compound?
Answer: Its value is “blocked the development of carrageenan-induced hyperalgesia”.

Question: And the “block of carrageenan-induced hyperalgesia, oral” value ([1]; oral gavage 100 mg/kg)?
Answer: The value was “able to block hyperalgesia when given orally”.

Question: What about the “% inhibition of hyperalgesia” value ([1]; oral gavage 100 mg/kg, for 2 h) of the same compound?
Answer: The value was ~100%.

Question: And the “inhibitory effect at late time” value ([1]; oral gavage 100 mg/kg, out to 5 h)?
Answer: Its value is “substantial inhibitory effect maintained out to 5 h”.

Question: And the “effect on withdrawal responses of contralateral paws” value ([4]; oral 10–100 mg/kg)?
Answer: The value was “no effect”.

Question: And the “reversal of neuropathic pain (mechano-allodynia)” value ([4]; oral 10–100 mg/kg at time of peak mechano-allodynia, n=4)?
Answer: Its value is “rapid, dose-dependent and near-to-maximal reversal of neuropathic pain within 1h post-dosing”.

Question: What about the “95% CI of ED50” value ([4]; oral, at time of peak reversal, n=4) of the same compound?
Answer: Its value is 15.64 to 51.67 mg/kg/day.

Question: What about the “ED50, reversal of mechano-allodynia” value ([4]; oral, day 7 after CCI, at time of peak reversal, n=4) of the same compound?
Answer: Its value is 28 mg/kg.

Question: What about the acute toxicity ([5]; doses at least 6–8 fold higher than the one needed to block hyperalgesia) of the same compound?
Answer: Its acute toxicity is “no observable acute toxicities”.

Question: And the LogP [6]?
Answer: Its LogP is 3.77.

Question: Which “antihyperalgesic effect and its duration” value [1] does the source give for “Mn(III)-5,15-bis(4-hydroxymethyl)phenyl-TCHP [Compound 15]” here?
Answer: Its value is “excellent potency out to the 5 hour time point”.

Question: What about the “relative lipophilicity” value [3] of the same compound?
Answer: Its value is “substantially less lipophilic than parent compound 7”.

Question: With “Mn(III)-5,15-bis(4-isobutyryloxymethyl)phenyl-TCHP [Compound 16c]” as the compound, how does the “antihyperalgesic effect and its duration” value [1] read?
Answer: The value was “potent anti-hyperalgesic action out to the 5 hour time point”.

Question: And the “relative lipophilicity” value [3]?
Answer: Its value is “progressively more lipophilic”.

Question: Which “% inhibition of hyperalgesia” value [1, 7] does the source give for CC(=O)Nc1ccc(O)cc1 [acetaminophen, reference compound] here?
Answer: The value was 20±4%.

Question: Which results are given for CC[n+]1ccccc1-c1c2nc(c(-c3cccc[n+]3CC)c3ccc([n-]3)c(-c3cccc[n+]3CC)c3nc(c(-c4cccc[n+]4CC)c4ccc1[n-]4)C=C3)C=C2.[Mn+3] [Mn(III)-TE-2-PyP^5+, Mn(III) meso-tetrakis[(N-ethyl)pyridinium-2-yl]porphyrin (5+), reference compound]?
Answer: block of development of carrageenan-induced hyperalgesia, i.p. [1]: blocked the development of carrageenan-induced hyperalgesia; block of carrageenan-induced hyperalgesia, oral ([1]; oral gavage 100 mg/kg): only 7 is able to block hyperalgesia when given orally; mortality ([5]; i.p., 3 fold higher dose than the one required to block hyperalgesia): 100%

Question: With CC(=O)Oc1ccccc1C(=O)O [aspirin, reference compound] as the compound, how does the “% inhibition of hyperalgesia” value [1, 7] read?
Answer: The value was 50±6%.

Question: With “Mn(III)-5, 10, 15, 25-tetrakis-phenyl-TCHP Chloride [Compound 12]” as the compound, how does the “activity at inhibiting hyperalgesia” value [1] read?
Answer: The value was “active at inhibiting hyperalgesia”.
